As usually defined, the inhibition is the percentage by which the read-out fell short of the control. As a reminder, the IC50 is the concentration at which inhibition is half-maximal.

Active and inactive are the calls of the source. The calls are words filed in the database; no cut-off is given here.

This is an account of results in ChEMBL document CHEMBL4390651, “Indole based antimalarial compounds targeting the melatonin pathway: Their design, synthesis and biological evaluation” (Eur J Med Chem, 2019).

Data set [1] deals with Plasmodium falciparum. The data set is described as follows: Antimalarial activity against Plasmodium falciparum 3D7 ring stage synchronized forms infected in human erythrocytes assessed as inhibition of parasite proliferation at 5 uM incubated for 48 hrs by Giemsa-staining method. The class given is functional. The conditions noted are these: 3D7, 48 h. The gist of the method: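 P. falciparum 3D7 grown in human O+ erythrocytes at 5% hematocrit in RPMI 1640 with NaHCO3, albumax, gentamicin and hypoxanthine, at 37 °C under 90% N2/5% CO2/5% O2. Single-concentration screen read as % inhibition of parasite proliferation. Mean of three experiments, each in triplicate.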

For data set [2], the system named is Plasmodium falciparum. The data set is described as follows: Antimalarial activity against Plasmodium falciparum 3D7 infected in human erythrocytes assessed as reduction in [3H]hypoxanthine incorporation pretreated for 24 hrs followed by [3H]hypoxanthine addition and measured after 48 hrs by scintillation counting method.
Data set [3] concerns Plasmodium falciparum. The data set can be described thus: Antimalarial activity against synchronized ring stage of Plasmodium falciparum 3D7 infected in human erythrocytes assessed as inhibition of parasite growth at 10 uM incubated for 0 to 48 hrs by Giemsa staining-based microscopic analysis. In kind it is functional. The procedure, abridged: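 3D7 was sorbitol-synchronized to ring stage at 1% parasitemia, cultured in human O+ erythrocytes (5% hematocrit, RPMI 1640/albumax, 37 °C, low-O2 gas), and exposed for 48 h, with DMSO as control. Giemsa smears at 0, 12, 24, 36 and 48 h gave parasitemia and stage morphology. Mean ± SD of three independent experiments.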

Data set [4] relates to Plasmodium falciparum. The data set is described as follows: Antimalarial activity against ring stage of Plasmodium falciparum 3D7 infected in human erythrocytes assessed as parasite survival level at 10 uM measured immediately at 0 hrs by Giemsa staining-based microscopic analysis (reference value: 96.4 +/- 5.09%). The class given is functional. The conditions noted are these: 3D7, 0 h.

Data set [5] relates to Plasmodium falciparum. The data set can be described thus: Antimalarial activity against trophozoite stage of Plasmodium falciparum 3D7 infected in human erythrocytes assessed as parasite survival level at 10 uM measured immediately at 0 hrs by Giemsa staining-based microscopic analysis (reference value: 3.55 +/- 5.02%). In kind it is functional. To be noted: 3D7, 0 h.
The test system of data set [6] is Plasmodium falciparum. The data set is described as follows: Antimalarial activity against schizont stage of Plasmodium falciparum 3D7 infected in human erythrocytes assessed as parasite survival level at 10 uM measured immediately at 0 hrs by Giemsa staining-based microscopic analysis (reference value: 0%). In kind it is functional. To be noted: 3D7, 0 h.
Data set [7] relates to Plasmodium falciparum. The data set is described as follows: Antimalarial activity against ring stage of Plasmodium falciparum 3D7 infected in human erythrocytes assessed as parasite survival level at 10 uM incubated for 48 hrs by Giemsa staining-based microscopic analysis (reference value: 51.3 +/- 1.83%). The conditions noted are these: 3D7, 48 h. In kind it is functional.

In data set [8] the test system is Plasmodium falciparum. The data set is described as follows: Antimalarial activity against trophozoite stage of Plasmodium falciparum 3D7 infected in human erythrocytes assessed as parasite survival level at 10 uM incubated for 48 hrs by Giemsa staining-based microscopic analysis (reference value: 43.65 +/- 5.16%). The class given is functional. The conditions noted are these: 3D7, 48 h.

The subject of data set [9] is Plasmodium falciparum. The data set is described as follows: Antimalarial activity against schizont stage of Plasmodium falciparum 3D7 infected in human erythrocytes assessed as parasite survival level at 10 uM incubated for 48 hrs by Giemsa staining-based microscopic analysis (reference value: 5 +/- 7.07%). The class given is functional. To be noted: 3D7, 48 h.
Data set [10] relates to Plasmodium falciparum. The data set is described as follows: Antimalarial activity against mixed stage of Plasmodium falciparum infected in human erythrocytes assessed as protection against melatonin-induced parasite synchronization by measuring parasitemia at 1 uM measured immediately at 0 hrs by Giemsa staining-based microscopic analysis (reference value: 1.05 +/- 0.07%). In kind it is functional.

The subject of data set [11] is Plasmodium falciparum. The data set can be described thus: Antimalarial activity against mixed stage of Plasmodium falciparum infected in human erythrocytes assessed as protection against melatonin-induced parasite synchronization by measuring parasitemia at 5 uM measured immediately at 0 hrs by Giemsa staining-based microscopic analysis (reference value: 1.05 +/- 0.07%). The class given is functional.

The subject of data set [12] is Plasmodium falciparum. The data set can be described thus: Antimalarial activity against mixed stage of Plasmodium falciparum infected in human erythrocytes assessed as protection against melatonin-induced parasite synchronization by measuring parasitemia at 1 uM incubated for 48 hrs by Giemsa staining-based microscopic analysis (reference value: 4.76 +/- 0.61%). In kind it is functional.

The subject of data set [13] is Plasmodium falciparum. The data set is described as follows: Antimalarial activity against mixed stage of Plasmodium falciparum infected in human erythrocytes assessed as protection against melatonin-induced parasite synchronization by measuring parasitemia at 5 uM incubated for 48 hrs by Giemsa staining-based microscopic analysis (reference value: 4.76 +/- 0.61%). In kind it is functional.

Data set [14] concerns Plasmodium falciparum. The data set is described as follows: Antimalarial activity against ring stage of Plasmodium falciparum infected in human erythrocytes assessed as protection against melatonin-induced parasite synchronization by measuring parasitemia 1 uM measured immediately by Giemsa staining-based microscopic analysis (reference value: 23.90 +/- 0.84%). In kind it is functional.

Data set [15] concerns Plasmodium falciparum. The data set is described as follows: Antimalarial activity against troph stage of Plasmodium falciparum infected in human erythrocytes assessed as protection against melatonin-induced parasite synchronization by measuring parasitemia 1 uM measured immediately by Giemsa staining-based microscopic analysis (reference value: 52.50 +/- 0.70%). The class given is functional.

The test system of data set [16] is Plasmodium falciparum. The data set is described as follows: Antimalarial activity against schizont stage of Plasmodium falciparum infected in human erythrocytes assessed as protection against melatonin-induced parasite synchronization by measuring parasitemia 1 uM measured immediately by Giemsa staining-based microscopic analysis (reference value: 23.25 +/- 0.35%). In kind it is functional.

Data set [17] concerns Plasmodium falciparum. The data set is described as follows: Antimalarial activity against ring stage of Plasmodium falciparum infected in human erythrocytes assessed as protection against melatonin-induced parasite synchronization by measuring parasitemia 5 uM measured immediately by Giemsa staining-based microscopic analysis (reference value: 23.90 +/- 0.84%). The class given is functional.

For data set [18], the system named is Plasmodium falciparum. The data set can be described thus: Antimalarial activity against troph stage of Plasmodium falciparum infected in human erythrocytes assessed as protection against melatonin-induced parasite synchronization by measuring parasitemia 5 uM measured immediately by Giemsa staining-based microscopic analysis (reference value: 52.50 +/- 0.70%). In kind it is functional.

The test system of data set [19] is Plasmodium falciparum. The data set is described as follows: Antimalarial activity against schizont stage of Plasmodium falciparum infected in human erythrocytes assessed as protection against melatonin-induced parasite synchronization by measuring parasitemia 5 uM measured immediately by Giemsa staining-based microscopic analysis (reference value: 23.25 +/- 0.35%). In kind it is functional.

The subject of data set [20] is Plasmodium falciparum. The data set is described as follows: Antimalarial activity against ring stage of Plasmodium falciparum infected in human erythrocytes assessed as protection against melatonin-induced parasite synchronization by measuring parasitemia 1 uM incubated for 48 hrs by Giemsa staining-based microscopic analysis (reference value: 11.80 +/- 9.19%). In kind it is functional.

In data set [21] the test system is Plasmodium falciparum. The data set can be described thus: Antimalarial activity against troph stage of Plasmodium falciparum infected in human erythrocytes assessed as protection against melatonin-induced parasite synchronization by measuring parasitemia 1 uM incubated for 48 hrs by Giemsa staining-based microscopic analysis (reference value: 88.20 +/- 9.19%). In kind it is functional.

The subject of data set [22] is Plasmodium falciparum. The data set is described as follows: Antimalarial activity against schizont stage of Plasmodium falciparum infected in human erythrocytes assessed as protection against melatonin-induced parasite synchronization by measuring parasitemia 1 uM incubated for 48 hrs by Giemsa staining-based microscopic analysis (reference value: 0%). In kind it is functional.

The test system of data set [23] is Plasmodium falciparum. The data set is described as follows: Antimalarial activity against ring stage of Plasmodium falciparum infected in human erythrocytes assessed as protection against melatonin-induced parasite synchronization by measuring parasitemia 5 uM incubated for 48 hrs by Giemsa staining-based microscopic analysis (reference value: 11.80 +/- 9.19%). The class given is functional.

Data set [24] has as its system Plasmodium falciparum. The data set is described as follows: Antimalarial activity against troph stage of Plasmodium falciparum infected in human erythrocytes assessed as protection against melatonin-induced parasite synchronization by measuring parasitemia 5 uM incubated for 48 hrs by Giemsa staining-based microscopic analysis (reference value: 88.20 +/- 9.19%). In kind it is functional.

Data set [25] concerns Plasmodium falciparum. The data set can be described thus: Antimalarial activity against schizont stage of Plasmodium falciparum infected in human erythrocytes assessed as protection against melatonin-induced parasite synchronization by measuring parasitemia 5 uM incubated for 48 hrs by Giemsa staining-based microscopic analysis (reference value: 0%). In kind it is functional.

Data set [26] has as its system Plasmodium falciparum. The data set is described as follows: Antimalarial activity against synchronized ring stage of Plasmodium falciparum 3D7 infected in human erythrocytes assessed as inhibition of parasite growth incubated for 48 hrs by Giemsa staining-based microscopic analysis. To be noted: 3D7, 48 h. In kind it is functional, organism-based. The gist of the method: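 Sorbitol-synchronized ring-stage 3D7 in human O+ erythrocytes was exposed to four concentrations (1, 5, 10 and 20) for 48 h. Parasitemia was counted on Giemsa smears and IC50 taken from the dose-response curve. Mean ± SD of three independent experiments.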

Data set [27] concerns Plasmodium falciparum. The data set is described as follows: Antimalarial activity against chloroquine resistant Plasmodium falciparum RKL9 infected in human erythrocytes assessed as reduction in parasitemia incubated for 0 to 48 hrs by Giemsa staining-based microscopic analysis. The class given is functional, organism-based. The procedure, abridged:
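Sorbitol-synchronized ring-stage culture at 1% parasitemia, 5% hematocrit in human O+ erythrocytes (RPMI 1640, 0.5% albumax, hypoxanthine, gentamicin; 37 °C, 5% CO2/5% O2/90% N2). Compounds at […] for 48 h. Parasitemia counted on Giemsa-stained smears at 0 and 48 h. DMSO control. Mean of three independent experiments ±SD.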

Data set [28] is described as follows: Stability of the compound in 0.01 N HCL at pH 2.0 assessed as compound remaining at 1 mg/ml incubated for 0 to 24 hrs by HPLC analysis relative to control. To be noted: buffer. In kind it is physicochemical. The gist of the method: (§1)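 Compound stock in acetonitrile was added to 1.0 mL of fresh 0.01 N HCl (pH 2.0) or phosphate buffer (pH 7.4), held at 37 °C, and the amount remaining was measured by HPLC at intervals from 0 to 24 h.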

Data set [29] can be described thus: Stability of the compound in phosphate buffer at pH 7.4 assessed as compound remaining at 1 mg/ml incubated for 0 to 24 hrs by HPLC analysis relative to control. The class given is physicochemical. The conditions noted are these: buffer. The gist of the method: as §1

As to `COC(=O)NCCc1c(C(=O)c2ccc(Cl)cc2)[nH]c2ccccc12`, the inhibition at 5 µM in data set [1] amounted to 9%.

Consider `CC(C)=C[C@H]1C[C@](C)(/C=C/c2[nH]c3ccccc3c2CCN(C)C)n2c1c(CCN(C)C)c1ccccc12`, for which, in data set [2], the IC50 lay within 150 to 1420 nM.

In the case of `CC(=O)NCCc1c(Cc2ccccc2)[nH]c2ccccc12` [LUZINDOLE], the inhibition at 5 µM in data set [1] is 48%. For the same molecule, the “growth inhibition (GI)” value in data set [3] was “Active”. The survival at 10 µM in [4] amounted to 91.5%; in [5] it was 8%; in [6], 0.5%; in data set [7] it was 61.6%; in data set [8] it was 38.4%; in [9] it was 0%. Further, the Activity is listed as 1.1% in data set [10]; 1.03% in data set [11]; 2.88% in data set [12]; 2.56% in [13]; 23% in data set [14]; 50.5% in data set [15]. The Activity in data set [16] was determined as 25.8%; in data set [17] it was 23.75%; in data set [18], 51.9%; in data set [19] it was 24%; in data set [20], 19.1%; in [21], 80.9%. For the same molecule, the Activity is recorded as 0% in [22], 21.97% in [23], 77.15% in data set [24] and 0.88% in data set [25].

In the case of `C/N=C(\c1cc(Br)cs1)c1[nH]c2ccccc2c1CCNC(=O)OC`, the inhibition at 10 µM in data set [3] came to 15%.

For `C/N=C(/c1ccccc1)c1[nH]c2ccccc2c1CCNC(=O)OC`, the “growth inhibition (GI)” value in data set [3] was “Active”. For the same molecule, the survival at 10 µM in data set [4] was 95.8%; in [5], 4.15%; in data set [6] it was 0%; in data set [7], 17.5%; in [8] it was 77.5%; in [9], 5%. Moreover, in [26], the IC50 came to 890 nM. Also, the inhibition entry in data set [27] was “Dose dependent effect”. Besides, the Stability entry in data set [28] and in data set [29] was “Unstable” each time.

For the molecule `C/N=C(/c1ccc(OC)cc1F)c1[nH]c2ccccc2c1CCNC(=O)OC`, the inhibition at 5 µM in data set [1] was determined as 47%.
